We go through seven molecules from ChEMBL document CHEMBL3272012, “5-(Tetradecyloxy)-2-furancarboxylic acid and related hypolipidemic fatty acid-like alkyloxyarylcarboxylic acids” (J Med Chem, 1977).

Series [1] concerns Rattus norvegicus. Description: Hypolipidemic activity in Wistar rat assessed as reduction in plasma triglyceride level at 402 umol/kg/day administered through diet for 10 days. It counts as functional. The note with it: 240 h.
Series [2] deals with Rattus norvegicus. Description: Increase in cholesterol level in Wistar rat liver at 402 umol/kg/day administered through diet for 10 days. The class given is ADME, organism-based. Conditions: in vivo, po, 240 h.
For series [3], the system named is Rattus norvegicus. Description: Increase in cholesterol level in Wistar rat liver at 85 umol/kg/day administered through diet for 10 days. It counts as ADME, organism-based. Conditions: in vivo, po, 240 h.
In series [4] the test system is Rattus norvegicus. The series is described as follows: Hypolipidemic activity in Wistar rat assessed as reduction in plasma cholesterol level at 179 umol/kg/day administered through diet for 10 days. It counts as functional. Conditions: 240 h. Summed up: (§1)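 Young male Wistar rats, 170-190 g at start, in groups of six, given compound mixed into Purina Lab Chow ad libitum for 4 or 10 days as stated. Daily dose was calculated from food consumption and body weight. Plasma was taken by cardiac puncture at the end and cholesterol measured by automated procedure. Results are % reduction versus a concurrent untreated control group, with Student's t test.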

The subject of series [5] is Rattus norvegicus. The series is described as follows: Hypolipidemic activity in Wistar rat assessed as reduction in plasma triglyceride level at 179 umol/kg/day administered through diet for 10 days. The note with it: 240 h. It counts as functional. Summed up: (§2)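 Young male Wistar rats (initial weight 170-190 g), groups of six, fed compound mixed into Purina Lab Chow ad libitum for 4 or 10 days; daily dose calculated from food consumption and body weight. Bled by cardiac puncture; plasma cholesterol and triglycerides by automated procedures; percent reduction versus simultaneous untreated controls, Student's t test.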

The subject of series [6] is Rattus norvegicus. The series is described as follows: Increase in cholesterol level in Wistar rat liver at 179 umol/kg/day administered through diet for 10 days. The class given is ADME, organism-based. Conditions: in vivo, po, 240 h. In short, it runs like this: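 Male Wistar rats (170-190 g), six per group, given compound by admixture to lab chow ad libitum for 4 or 10 days, dose derived from food intake. Liver cholesterol determined by automated procedure, expressed as mg/g wet tissue, compared with an untreated control group by Student's t test.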

In series [7] the test system is Rattus norvegicus. Description: Hypolipidemic activity in Wistar rat assessed as reduction in plasma triglyceride level at 85 umol/kg/day administered through diet for 10 days. Conditions: 240 h. The class given is functional.
For series [8], the system named is Rattus norvegicus. The series is described as follows: Hypolipidemic activity in Wistar rat assessed as reduction in plasma cholesterol level at 85 umol/kg/day administered through diet for 10 days. It counts as functional. Conditions: 240 h. In short, it runs like this: as §2
Series [9] relates to Rattus norvegicus. Description: Hypolipidemic activity in Wistar rat assessed as reduction in plasma cholesterol level at 402 umol/kg/day administered through diet for 10 days. The note with it: 240 h. The class given is functional. In short, it runs like this:
as §1

The subject of series [10] is Rattus norvegicus. Description: Increase in liver weight in Wistar rat at 402 umol/kg/day administered through diet for 10 days. Conditions: in vivo, po, 240 h. The class given is ADME, organism-based.
For series [11], the system named is Rattus norvegicus. The series is described as follows: Increase in liver weight in Wistar rat at 179 umol/kg/day administered through diet for 10 days. The class given is ADME, organism-based. The note with it: in vivo, po, 240 h.
In series [12] the test system is Rattus norvegicus. The series is described as follows: Increase in liver weight in Wistar rat at 85 umol/kg/day administered through diet for 10 days. The class given is ADME, organism-based. The note with it: in vivo, po, 240 h.
In series [13] the test system is Rattus norvegicus. Description: Hypolipidemic activity in Wistar rat assessed as reduction in plasma cholesterol level at 385 umol/kg/day administered through diet for 4 days. It counts as functional. Conditions: 96 h. In short, it runs like this:
as §1

Series [14] relates to Rattus norvegicus. The series is described as follows: Increase in liver weight in Wistar rat at 385 umol/kg/day administered through diet for 4 days. It counts as ADME, organism-based. Conditions: in vivo, po, 96 h.
Series [15] relates to Rattus norvegicus. The series is described as follows: Hypolipidemic activity in Wistar rat assessed as reduction in plasma triglyceride level at 385 umol/kg/day administered through diet for 4 days. Conditions: 96 h. It counts as functional. In short, it runs like this:
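Young male Wistar rats (170-190 g initial weight), groups of six, fed test compound mixed into Purina Lab Chow ad libitum; daily dose calculated from food consumption and body weight. Bled by cardiac puncture at end of treatment; plasma triglycerides measured by automated procedure. Results given as percent reduction versus a simultaneous untreated control group, with significance by Student's t test.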

Series [16] concerns Rattus norvegicus. Description: Increase in cholesterol level in Wistar rat liver at 385 umol/kg/day administered through diet for 4 days. The class given is ADME, organism-based. The note with it: in vivo, po, 96 h.
Series [17] has as its system Rattus norvegicus. The series is described as follows: Increase in liver weight in Wistar rat at 499 umol/kg/day administered through diet for 4 days. The class given is ADME, organism-based. The note with it: in vivo, po, 96 h. In short, it runs like this:
(§3)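 Male Wistar rats (170-190 g initial), groups of six, dosed via diet ad libitum for 4 or 10 days, daily dose from food consumption. Liver wet weight measured, expressed as g/100 g final body weight, compared with untreated controls run simultaneously.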

Series [18] has as its system Rattus norvegicus. Description: Hypolipidemic activity in Wistar rat assessed as reduction in plasma cholesterol level at 499 umol/kg/day administered through diet for 4 days. Conditions: 96 h. It counts as functional. Summed up:
(§4)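 Young male Wistar rats, 170-190 g initial weight, groups of six, given compound mixed thoroughly into Purina Lab Chow ad libitum for 4 or 10 days as stated. Daily dose calculated from food consumption and body weight. Bled by cardiac puncture at end of treatment; plasma cholesterol measured by automated procedure. Expressed as percent reduction versus simultaneous untreated control group; Student's t test.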

Series [19] concerns Rattus norvegicus. Description: Increase in cholesterol level in Wistar rat liver at 499 umol/kg/day administered through diet for 4 days. It counts as ADME, organism-based. Conditions: in vivo, po, 96 h.
Series [20] has as its system Rattus norvegicus. Description: Hypolipidemic activity in Wistar rat assessed as reduction in plasma triglyceride level at 499 umol/kg/day administered through diet for 4 days. The class given is functional. Conditions: 96 h. Summed up: as §2
Series [21] deals with Rattus norvegicus. Description: Increase in cholesterol level in Wistar rat liver at 477 umol/kg/day administered through diet for 4 days. It counts as ADME, organism-based. The note with it: in vivo, po, 96 h.
Series [22] relates to Rattus norvegicus. Description: Increase in liver weight in Wistar rat at 477 umol/kg/day administered through diet for 4 days. The note with it: in vivo, po, 96 h. The class given is ADME, organism-based.
The test system of series [23] is Rattus norvegicus. Description: Hypolipidemic activity in Wistar rat assessed as reduction in plasma triglyceride level at 477 umol/kg/day administered through diet for 4 days. Conditions: 96 h. The class given is functional.
Series [24] deals with Rattus norvegicus. Description: Hypolipidemic activity in Wistar rat assessed as reduction in plasma cholesterol level at 477 umol/kg/day administered through diet for 4 days. Conditions: 96 h. It counts as functional. Summed up:
as §4

Series [25] relates to Rattus norvegicus. The series is described as follows: Hypolipidemic activity in Wistar rat assessed as reduction in plasma cholesterol level at 472 umol/kg/day administered through diet for 4 days. It counts as functional. Conditions: 96 h. In short, it runs like this:
as §4

Series [26] has as its system Rattus norvegicus. The series is described as follows: Increase in cholesterol level in Wistar rat liver at 472 umol/kg/day administered through diet for 4 days. The class given is ADME, organism-based. The note with it: in vivo, po, 96 h.
Series [27] concerns Rattus norvegicus. Description: Hypolipidemic activity in Wistar rat assessed as reduction in plasma triglyceride level at 472 umol/kg/day administered through diet for 4 days. The note with it: 96 h. It counts as functional.
Series [28] relates to Rattus norvegicus. Description: Increase in liver weight in Wistar rat at 472 umol/kg/day administered through diet for 4 days. The class given is ADME, organism-based. Conditions: in vivo, po, 96 h.
The test system of series [29] is Rattus norvegicus. Description: Hypolipidemic activity in Wistar rat assessed as reduction in plasma cholesterol level at 459 umol/kg/day administered through diet for 10 days. It counts as functional. The note with it: 240 h. Summed up:
as §4

For series [30], the system named is Rattus norvegicus. The series is described as follows: Increase in liver weight in Wistar rat at 459 umol/kg/day administered through diet for 10 days. The class given is ADME, organism-based. The note with it: in vivo, po, 240 h.
Series [31] concerns Rattus norvegicus. Description: Hypolipidemic activity in Wistar rat assessed as reduction in plasma triglyceride level at 459 umol/kg/day administered through diet for 10 days. The note with it: 240 h. The class given is functional.
For series [32], the system named is Rattus norvegicus. Description: Increase in cholesterol level in Wistar rat liver at 459 umol/kg/day administered through diet for 10 days. It counts as ADME, organism-based. The note with it: in vivo, po, 240 h.
Series [33] relates to Rattus norvegicus. The series is described as follows: Increase in cholesterol level in Wistar rat liver at 401 umol/kg/day administered through diet for 4 days. Conditions: in vivo, po, 96 h. It counts as ADME, organism-based.
Series [34] has as its system Rattus norvegicus. The series is described as follows: Hypolipidemic activity in Wistar rat assessed as reduction in plasma cholesterol level at 401 umol/kg/day administered through diet for 4 days. The class given is functional. The note with it: 96 h. Summed up: as §1
Series [35] relates to Rattus norvegicus. Description: Increase in liver weight in Wistar rat at 401 umol/kg/day administered through diet for 4 days. The note with it: in vivo, po, 96 h. The class given is ADME, organism-based. In short, it runs like this: as §3
Series [36] relates to Rattus norvegicus. Description: Hypolipidemic activity in Wistar rat assessed as reduction in plasma triglyceride level at 401 umol/kg/day administered through diet for 4 days. The class given is functional. Conditions: 96 h. In short, it runs like this: as §2

In the case of `CCCCCCCCCCCCCCOc1ccc(C(=O)CC(=O)OC)cc1`, the inhibition in vivo – broadly, the percentage by which the read-out fell short of the control – at 402 µmol/kg came out at 75% in series [1] and 40% in series [9]. The Activity in [2] came out at 9%; in [3] it was 0%; in series [6] it was 4%; in [10], 7%; in [11], 3%; in series [12], 0%. Further, the figures for the inhibition in vivo at 179 µmol/kg in [4] and in series [5] were 27% and 54%, respectively. Further, the inhibition in vivo at 85 µmol/kg in series [7] came to 44%; in series [8], 9%.

On to `CCCCCCCCCCCCCCOc1ccc(COC(=O)OCC)cc1`, for which the results for the inhibition in vivo at 385 µmol/kg in series [13] and in [15] were 38% and 70%, respectively. Besides, the Activity in [14] came out at 11%; in series [16], 12%.

`CCCCCCCCCCCCCCOc1ccc(C=O)cc1`: the Activity in series [17] was found to be 18%; in series [19], 12%. The results for the inhibition in vivo at 499 µmol/kg in series [18] and in series [20] were 25% and 68%, respectively.

Regarding `CCCCCCCCCCCCCCOc1ccc(CO)cc1`, the Activity is on record as 33% in series [21] and 17% in series [22]. For the same molecule, the inhibition in vivo at 477 µmol/kg in series [23] came out at 41%; in series [24], 35%.

With `CCCCCCCCCCCCCCOc1ccc(CC(=O)OC)cc1`, the inhibition in vivo at 472 µmol/kg in series [25] was found to be 0%; in series [27], 23%. For the same molecule, the Activity in series [26] amounted to 0%; in series [28] it was 8%.

Take `CCCCCCCCCCCCCCOc1ccc(C(N)=O)cc1`: the figures for the inhibition in vivo at 459 µmol/kg in series [29] and in series [31] were 3% and 0%, respectively. The Activity in series [30] and in series [32] was 0% each time.

On to `CCCCCCCCCCCCCCOc1ccc(CCC(=O)OC)cc1`, for which the Activity in [33] is listed as 15%; in series [35], 17%. Further, the inhibition in vivo at 401 µmol/kg was found to be 41% in series [34] and 73% in series [36].
